# From PubChem BioAssay
# NF-kB neuron act: raises NF-kB expression in human neuronal cells | hit rate 1.6% among 190,000 | AID 1239 | fold change at 12.5 µM | NF-kB reporter expression; stronger effect = higher value; in the data active = fold change above about 3.3
# FLuc inhib CS: inhibits firefly luciferase, flagging false hits in luciferase inhibition screens; P08659; ATPLite firefly luciferase biochemical luminescence, 10 min; inhibition, % at 10 µM; hit rate 1.5% among 200,000; AID 1006;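 active = inhibition above about 50% when tested at 10 µM, limit read from the data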
# Target sequence (P08659 whole entry, looked up): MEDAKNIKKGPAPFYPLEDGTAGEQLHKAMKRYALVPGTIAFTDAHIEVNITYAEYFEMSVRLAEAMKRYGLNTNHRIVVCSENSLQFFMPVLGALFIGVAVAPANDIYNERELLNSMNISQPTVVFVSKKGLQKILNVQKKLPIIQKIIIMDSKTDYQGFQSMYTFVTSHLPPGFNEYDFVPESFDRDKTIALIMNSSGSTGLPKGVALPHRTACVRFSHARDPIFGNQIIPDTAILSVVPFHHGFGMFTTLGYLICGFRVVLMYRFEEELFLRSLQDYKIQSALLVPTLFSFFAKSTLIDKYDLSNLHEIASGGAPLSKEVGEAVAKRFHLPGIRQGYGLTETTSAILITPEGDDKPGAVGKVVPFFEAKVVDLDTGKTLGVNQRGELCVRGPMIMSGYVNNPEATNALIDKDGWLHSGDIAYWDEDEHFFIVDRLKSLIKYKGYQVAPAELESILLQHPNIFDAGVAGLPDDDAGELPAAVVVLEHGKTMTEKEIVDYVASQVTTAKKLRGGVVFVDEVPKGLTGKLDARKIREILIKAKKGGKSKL
# APP 5'UTR act: APP 5'UTR luciferase reporter activation | SH-SY5Y APP 5'UTR luciferase reporter, luminescence; zero percent = DMSO vehicle wells | activation, % at 2 µM | hit rate 1% among 190,000 | AID 1276;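 active = activation above a set limit, based on mean plus 3 SD of controls, cut at about 140% in these data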
# FLuc act counter: affects firefly luciferase, flagging false hits in luciferase stimulation screens | P08659 | ATPlite luciferase biochemical, luminescence, 10 min; 0 = ATP-free wells, 1 = DMSO control | 200,000 tested, under 10 active | activation factor at 10 µM;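 active = luciferase activation factor, scaled between plate controls, of at least 2 with compound at 10 µM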
#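 Assay system: Luciferase/luciferin detection reagent, cell-free biochemical luciferase assay / Read-out: luciferase activation / Benchmarks: No-ATP low control, compound-free enzyme-plus-ATP high control / Medium: PBS buffer for ATP / Detection: luminescence measurement of luciferase light output / Schedule: 10 min at ambient temperature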
# PPC-1+TRAIL kill: compounds killing PPC-1 cancer cells with TRAIL present (potentiator screen, no TRAIL-free arm). PPC-1 cells + TRAIL, ATPLite viability luminescence. cell killing (% activity), % at 4 µM or 5 µM. hit rate 0.41% among 220,000. AID 1443;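 active = cell killing above 50% in the first pass at 4 µM, then a duplicate retest at 5 µM averaging 50% or more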;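 note: plate controls were cells with TRAIL plus DMSO for no effect and medium-only wells lacking cells for full effect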
# TRAIL sens C8: caspase-8 TRAIL sensitization; NB7+C8 cells + TRAIL, ATPlite viability luminescence; inhibition (viability loss, TRAIL sensitization), % at 10 µM; hit rate 1% among 360,000; AID 624354;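 active = compounds causing at least 50% loss of cell viability in the single-dose screen, relative to plate controls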
# Numbers without * were called inactive; . = not tested or not shown. In the library only some 2.2% were active in any assay of this set; here they are far more common.
SMILES,NF-kB neuron act,FLuc inhib CS,APP 5'UTR act,FLuc act counter,PPC-1+TRAIL kill,TRAIL sens C8
CCc1nc2ccccc2c(C(=O)Nc2ccc(C)cc2)c1C,.,.,.,.,.,-2.4
COc1ccc(C2=NN(S(C)(=O)=O)C(c3cccs3)C2)cc1 (stereo unspecified),3.94*,4.1,110.1,1,-9.0,-3.2
COc1nccc(C(F)(F)F)c1C(=O)NC(=O)Nc1ccccc1,.,.,.,.,-3.6,4.9
Cc1nc(Cl)sc1C(=O)Nc1ccc(C(C)(C)C)cc1,.,.,.,.,.,19.9
O=C(Nc1ccc2c(c1)OCCO2)c1ccc(Cl)cc1Cl,.,.,.,.,.,72.2*
CN(C)c1ccc(/C=C/c2ccncc2)cc1,2.48,6.4,30.2,0.9,19.4,12.1
COc1ccc(C(C(=O)NC2CCCCC2)N(C(=O)CCl)c2ccc(C)cc2)cc1 (stereo unspecified),1.24,-6.3,-5.8,1.1,71.5*,95.0*
C#CCOCCOCCOCCNc1nc(N2CCN(C(=O)CCCCCCCCCCNC(=O)Cn3cc(CCCCCN)nn3)CC2)nc(N2CCN(C(=O)CCCCCCCCCCNC(=O)[C@H](CO)n3cc(CCCCCN)nn3)CC2)n1,.,.,.,.,.,-1.7
Fc1ccc2nc(N3CCOCC3)sc2c1,1.71,6.8,26.8,0.9,-3.2,3.0
Nc1ccc(-c2nc3ccc(N)cc3[nH]2)cc1,.,51.8*,15.9,0.5,8.3,7.6
CCOc1ccc(-c2noc(-c3csc([C@@H]4O[C@H](CO)[C@H](O)[C@H](O)[C@H]4O)n3)n2)cc1,.,.,.,.,.,6.2
O=C(NCc1ccccc1Cl)c1ccc2c(c1)OCO2,.,.,.,.,.,16.0
COC(=O)C[C@@H]1CC[C@@H](NC(C)=O)[C@@H](CO)O1,.,.,.,.,.,1.0
Oc1cc2ccccc2cc1-c1n[nH]c(=S)o1,1.01,-1.9,-2.8,1,14.2,16.3
CSc1ccc(/C=C/C(=O)c2c(O)cc(C)oc2=O)cc1,.,.,.,.,.,63.8*
Clc1ccc2nc(N3CCN(c4ccccc4)CC3)sc2c1,3.5*,20.6,27.4,0.8,6.0,14.8
O=[N+]([O-])c1ccccc1OCCCn1cnc2ccccc21,4.13*,33.7,130.4,0.7,24.5,10.4
CC(C)C[C@H](NC(=O)c1nc[nH]c1C(=O)N[C@@H](CC(C)C)C(=O)OCc1ccccc1)C(=O)OCc1ccccc1,.,.,.,.,.,52.0*
O=C1NC(=O)C2(CCc3ccccc32)N1 (stereo unspecified),1.08,-4.4,6.3,1,9.9,-4.2
CCOc1cccc(-c2nc3cc(C)ccc3o2)c1,1.76,68.2*,63.7,0.3,-1.9,13.9
Fc1ccc(-n2ncc3c(SCc4cccnc4)ncnc32)cc1,3.4*,27.7,89.8,0.7,-3.1,19.4
Cn1c(SCC(=O)Nc2ccc3c(c2)OCO3)nnc1C(F)(F)F,.,.,.,.,.,-5.2
COc1cccc(NC(=O)NC2CCN(Cc3nnnn3Cc3ccc4c(c3)OCO4)CC2)c1,.,.,.,.,6.8,-9.1
CS(=O)(=O)c1ccc(C(=O)OCc2nnc(-c3ccc(Cl)cc3)o2)cc1[N+](=O)[O-],8.39*,-0.5,-18.7,1,-3.9,-1.4
O=C(Nc1ccccc1C(=O)O)c1ccc(NC(=O)C2CC2)cc1,.,.,.,.,.,65.3*
SMILES,NF-kB neuron act,FLuc inhib CS,APP 5'UTR act,FLuc act counter,PPC-1+TRAIL kill,TRAIL sens C8
Cc1nnc(SCc2ccc(F)cc2)s1,1.48,0.6,38.6,1,10.4,11.2
Cc1noc(C)c1C(=O)Nc1nc2ccc(S(C)(=O)=O)cc2s1,.,.,.,.,.,54.2*
COc1ccccc1CNC(=O)Cc1ccccc1,.,.,.,.,.,3.6
CCc1cccc(CC)c1N1C(=O)c2cc(N3CCOCC3)c([N+](=O)[O-])cc2C1=O,1.1,-3.7,9.0,1,22.5,-6.4
Cn1cc([N+](=O)[O-])c(C(=O)Nc2ccc3nc(-c4ccccc4)[nH]c3c2)n1,1.41,36.6,56.8,0.6,10.7,18.3
CCOc1ccc(N/C(C)=C\C(=O)c2ccc3c(c2)OCCO3)cc1,3.37*,13.2,36.0,0.9,20.3,11.8
COc1ccc2c(CC(=O)OCC(=O)N3CCc4ccccc43)coc2c1,0.99,-3.5,-11.5,1,5.0,-18.4
O=C(NC1CCCCCC1)C(=S)NCCc1ccccc1,1.48,1.8,-21.8,1,7.3,-6.3
Cc1nc(-c2ccc(NC(=O)c3ccccc3C)cc2)cs1,5.06*,61.5*,119.9,0.4,29.2,39.4
O=C(NC1CCCCC1)c1noc2c1CCCCC2,1.42,22.3,131.3,0.8,8.7,34.7
CCC(=O)Nc1cccc(C(=O)OCC(=O)c2ccccc2Cl)c1,2.17,30.9,10.0,0.7,-2.8,-5.1
CN(C)CCNc1nc(-c2ccccc2F)c2sccc2n1,.,.,.,.,.,-6.3
